Entries after “also recorded” stand apart in the source; their conditions may differ. Read-outs that look alike come from different tables or passages of the source.
Experiments:
[1] = cited from earlier work
HER2 = conditions: read-out: half maximal inhibitory concentration for inhibiting the phosphorylation of HER2; ref [17], [23]–[26]; cited from earlier work
HER4 = conditions: read-out: half maximal inhibitory concentration for inhibiting the phosphorylation of HER4; ref [17], [23]–[26]; cited from earlier work
HER1 = conditions: read-out: half maximal inhibitory concentration for inhibiting the phosphorylation of HER1; ref [17], [23]–[26]; cited from earlier work
[2] = Paclitaxel pharmacokinetics in patients, cycle 1 day 1 and day 8; type: in vivo, human; conditions: for AUC(0-t): human, plasma, mean AUC0–24h of paclitaxel, cycle 1 day 1
[3] = Treatment-related adverse events; type: in vivo, human
[4] = Varlitinib plasma pharmacokinetics in patients, cycle 1; type: in vivo; conditions: human, oral, mean AUC0–24h, cohorts pooled
Method in brief: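 Blood samples taken in cycle 1 from patients on intermittent (4 days on/3 off) oral twice-daily varlitinib with weekly chemotherapy ± trastuzumab. Sampling was on cycle 1 day 5 at 0, 0.5, 1, 2, 5, 7 and 24 h after the varlitinib dose.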

[5] = tested on: advanced or metastatic solid tumors; assay: Tumor response; type: in vivo, human
[6] = Phase Ib dose-limiting toxicities and MTD determination; type: in vivo, human
[7] = cited from earlier work; remark: listed apart in the source
[8] = cohort A2: varlitinib 400 mg BD continuous + carboplatin + paclitaxel
[9] = cohort B (varlitinib + paclitaxel), n = 1

CS(=O)(=O)CCNCc1ccc(-c2ccc3ncnc(Nc4ccc(OCc5cccc(F)c5)c(Cl)c4)c3c2)o1 [lapatinib]
grade 3 and 4 diarrhea rate ([1]; combination of lapatinib and capecitabine): 12% | grade 3 and 4 diarrhea rate ([1]; combination of lapatinib and letrozole): 8% | IC50 (HER2): […]

CCOc1cc2ncc(C#N)c(Nc3ccc(OCc4ccccn4)c(Cl)c3)c2cc1NC(=O)/C=C/CN(C)C [neratinib, reference compound]
IC50 (HER2): 39 nM | IC50 (HER4): 19 nM | IC50 (HER1): 12 nM

CC(=O)O[C@H]1C(=O)[C@@]2(C)[C@H]([C@H](OC(=O)c3ccccc3)[C@]3(O)C[C@H](OC(=O)[C@H](O)[C@@H](NC(=O)c4ccccc4)c4ccccc4)C(C)=C1C3(C)C)[C@]1(OC(C)=O)CO[C@@H]1C[C@@H]2O [paclitaxel, reference compound]
AUC(0-t) ([2]; varlitinib 300-mg intermittent dosing cohorts (A4, B1, C1)): 5010 ± 1860 ng·h/mL | AUC(0-t) ([2]; varlitinib 400-mg intermittent dosing cohorts (A3, B2)): 6130 ± 2050 ng·h/mL

C[C@@H]1COC(Nc2ccc3ncnc(Nc4ccc(OCc5nccs5)c(Cl)c4)c3c2)=N1 [varlitinib]
all grade pneumonitis rate [3]: 5.4% | patients with reduction in left ventricular ejection fraction or cardiomyopathy ([3]; all cohorts): None | treatment-related mortality ([3]; all cohorts): no treatment-related mortality | any grade AE diarrhea ([3]; overall, all cohorts (n = 37)): 70.2% | any grade AE fatigue ([3]; overall, all cohorts (n = 37)): 67.5% | any grade AE neutropenia ([3]; overall, all cohorts (n = 37)): 45.9% | grade 3 and above AE hyponatremia ([3]; overall, all cohorts (n = 37)): 16.2% | grade 3 and above AE hypophosphatemia ([3]; overall, all cohorts (n = 37)): 13.5% | grade 3 and above AE neutropenia ([3]; overall, all cohorts (n = 37)): 40.5% | AUC(0-t) ([4]; 300-mg intermittent dosing): 44000 ng·h/mL | AUC(0-t) ([4]; 400-mg intermittent dosing): 75600 ng·h/mL | IC50 (HER2): 2 nM | IC50 (HER4): 4 nM | IC50 (HER1): 7 nM | median duration on study treatment ([5]; all patients, range 0.1–17.1 months): 3.0 months | median PFS ([5]; all patients, range 0.3–17.1 months): 3.7 months | overall response rate ([5]; entire cohort, 11/37): 29.7% | partial response rate ([5]; excluding the two subjects with non-metastatic breast cancer, 10/30): 33.3% | stable disease ([5]; excluding the two subjects with non-metastatic breast cancer, 13/30): 43.3% | stable disease as best response ([5]; patients evaluable for response, 13/31): 41.9% | median duration on study treatment ([5]; patients who achieved a partial response, range 2.2–17.1 months): 5.0 months | objective responses ([5]; varlitinib 300 mg continuous, 1/5 evaluable): 20% | objective responses ([5]; varlitinib 300 mg intermittent, 4/14 evaluable): 28.6% | objective responses ([5]; varlitinib 400 mg continuous, 2/5 evaluable): 40% | objective responses ([5]; varlitinib 400 mg intermittent, 3/6 evaluable): 50% | objective responses ([5]; varlitinib 500 mg continuous, 1/1 evaluable): 100% | DLT in cycle 1 (type = number of patients) [6, 8]: Febrile neutropenia = 3 | Number with DLTs [6, 8]: 3/5 | Number with DLTs ([6]; cohort A3: varlitinib 400 mg BD intermittent + carboplatin + paclitaxel): 2/4 | Number with DLTs ([6]; cohort A4: varlitinib 300 mg BD intermittent + carboplatin + paclitaxel): 2/6 | DLT G3/4 neutropenia, patients ([6]; cohort A (varlitinib + carboplatin + paclitaxel), n = 6 of 18): 33.3% | Number with DLTs ([6]; cohort B1: varlitinib 300 mg BD intermittent + weekly paclitaxel): 0/6 | DLT in cycle 1 (type = number of patients) ([6]; cohort B2: varlitinib 400 mg BD intermittent + paclitaxel): Febrile neutropenia = 1; also recorded: G3 transaminitis =1 | Number with DLTs ([6]; cohort B2: varlitinib 400 mg BD intermittent + weekly paclitaxel): 2/4 | DLT in cycle 1 (type = number of patients) ([6]; cohort B3: varlitinib 300 mg BD continuous + paclitaxel): G3 diarrhea = 1 | Number with DLTs ([6]; cohort B3: varlitinib 300 mg BD continuous + weekly paclitaxel): 4/6 | DLT G3 diarrhea, patients [6, 9]: 6.25% | DLT G3 transaminitis, patients [6, 9]: 6.25% | DLT G3/4 neutropenia, patients ([6]; cohort B (varlitinib + paclitaxel), n = 3 of 16): 18.8% | recommended phase II dose of varlitinib for the triplet combination ([6]; intermittently, with weekly paclitaxel and 3-weekly subcutaneous trastuzumab 600 mg): 300 mg | maximum tolerated dose (MTD) ([7]; monotherapy (ARRAY 543-103), continuous dose twice a day): 500 mg | median half-life ([7]; reported in other studies): 5 to 7 h | febrile neutropenia, patients ([7]; varlitinib in combination with 3-weekly docetaxel, phase I study): 7% | effect of varlitinib on the pharmacokinetics (Cmax, AUC) of paclitaxel ([2]; paclitaxel 80 mg/m^2 weekly): Varlitinib was well tolerated and did not significantly affect the pharmacokinetics of paclitaxel
